Assay results taken from ChEMBL document CHEMBL4819008, “Design, synthesis, and evaluation of "dual-site"-binding diarylpyrimidines targeting both NNIBP and the NNRTI adjacent site of the HIV-1 reverse transcriptase” (Eur J Med Chem, 2021).

What was measured:
[1] = tested on: Human immunodeficiency virus 1; assay: Antiviral activity against wild type HIV1 NL4-3 infected in human TZM-bl cells assessed as reduction in viral infection measured after 1 day by luciferase reporter gene assay based luminiscence assay; assay type: functional, organism-based; settings: Human immunodeficiency virus 1, NL4-3, TZM-bl, 24 h
Summary of the method: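 TZM-bl cells got a single-round infection with 800 TCID50 of NL4-3 at various compound concentrations, top concentration 100 ng/mL. Luminescence was read 1 day post-infection. EC50 is the concentration giving a 50% decrease in luciferase RLU versus control wells, determined in at least triplicate.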

[2] = Cytotoxicity against human TZM-bl cells assessed as reduction in cell viability measured after 1 day by CytoTox-Glo assay; assay type: cell-based
Summary of the method: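 TZM-bl cells were cultured 1 day with various compound concentrations, in parallel with the antiviral assay, top concentration 100 ng/mL. Viable cells were measured by CytoTox-Glo. CC50 is the concentration causing a 50% reduction in cell viability.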

[3] = Selectivity index, ratio of CC50 for human TZM-bl cells to EC50 for wild type HIV1 NL4-3 infected in human TZM-bl cells; assay type: toxicity, cell-based; settings: read-out: Ratio CC50/EC50
Summary of the method: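 Selectivity index is CC50/EC50, with both values from the TZM-bl assays: NL4-3 single-round luciferase infection and CytoTox-Glo viability, each over 1 day.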

[4] = Cytotoxicity against human MT4 cells assessed as reduction in cell viability measured after 5 days by MTT assay; assay type: cell-based; settings: time 5 day
Summary of the method: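 Mock-infected MT-4 cells (6 × 10^5 cells/mL) were run in parallel with the infected wells, under serial 5-fold compound dilutions in triplicate. MTT viability was read after 5 days and the median OD of three wells used. CC50 is the concentration that reduced OD540 of the mock-infected cells by 50%.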

[5] = tested on: Human immunodeficiency virus 1; assay: Antiviral activity against HIV-1 harboring reverse transcriptase Y181C mutant infected in human MT4 cells assessed as inhibition of virus induced cytopathic effect measured after 5 days by MTT assay; assay type: functional, organism-based; settings: Human immunodeficiency virus 1, MT4, 120 h
Summary of the method: (§1)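 MT-4 cells, exponentially growing, resuspended at 6 × 10^5 cells/mL and infected with the mutant HIV-1 stock at 100–300 CCID50. Compounds were added as 5-fold serial dilutions, in triplicate wells, alongside mock-infected wells. After 5 days, viability was read by MTT reduction at 540 and 690 nm using the median OD of three wells. EC50 is the concentration giving 50% protection from viral cytopathogenicity.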

[6] = tested on: Human immunodeficiency virus 1; assay: Antiviral activity against HIV-1 harboring reverse transcriptase L100I mutant infected in human MT4 cells assessed as inhibition of virus induced cytopathic effect measured after 5 days by MTT assay; assay type: functional, organism-based; settings: Human immunodeficiency virus 1, MT4, 120 h; summary of the method: as §1
[7] = tested on: Human immunodeficiency virus 1; assay: Antiviral activity against HIV-1 harboring reverse transcriptase K103N mutant infected in human MT4 cells assessed as inhibition of virus induced cytopathic effect measured after 5 days by MTT assay; assay type: functional, organism-based; settings: Human immunodeficiency virus 1, MT4, 120 h; summary of the method: as §1
[8] = tested on: Human immunodeficiency virus 1; assay: Antiviral activity against HIV-1 harboring reverse transcriptase F227L/V106A mutant infected in human MT4 cells assessed as inhibition of virus induced cytopathic effect measured after 5 days by MTT assay; assay type: functional, organism-based; settings: Human immunodeficiency virus 1, MT4, 120 h; summary of the method: as §1
[9] = Selectivity index, ratio of CC50 for human MT4 cells to EC50 for wild type HIV-1 3B infected in human MT4 cells; assay type: toxicity, cell-based; settings: read-out: Ratio CC50/EC50
[10] = tested on: Human immunodeficiency virus 1; assay: Antiviral activity against HIV-1 harboring reverse transcriptase E138K mutant infected in human MT4 cells assessed as inhibition of virus induced cytopathic effect measured after 5 days by MTT assay; assay type: functional, organism-based; settings: Human immunodeficiency virus 1, MT4, 120 h; summary of the method: as §1
[11] = tested on: Human immunodeficiency virus 1; assay: Antiviral activity against wild type HIV-1 3B infected in human MT4 cells assessed as inhibition of virus-induced cytopathic effect measured after 5 days by MTT assay; assay type: functional, organism-based; settings: Human immunodeficiency virus 1, 3B, MT4, 120 h
Summary of the method: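 MT-4 cells at 6 × 10^5 cells/mL were infected with virus stock at 100–300 CCID50 in the presence of serial 5-fold compound dilutions, in triplicate wells. Viability was read by MTT reduction 5 days after infection, with absorbance at 540 and 690 nm and the median OD of three wells used. EC50 is the concentration giving 50% protection from viral cytopathicity.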

[12] = tested on: Human immunodeficiency virus 1; assay: Antiviral activity against HIV-1 harboring reverse transcriptase RES056 mutant infected in human MT4 cells assessed as inhibition of virus induced cytopathic effect measured after 5 days by MTT assay; assay type: functional, organism-based; settings: Human immunodeficiency virus 1, MT4, 120 h; summary of the method: as §1
[13] = tested on: Human immunodeficiency virus 1; assay: Antiviral activity against HIV-1 harboring reverse transcriptase Y188L mutant infected in human MT4 cells assessed as inhibition of virus induced cytopathic effect measured after 5 days by MTT assay; assay type: functional, organism-based; settings: Human immunodeficiency virus 1, MT4, 120 h; summary of the method: as §1
[14] = Antiviral activity against HIV-2 ROD infected in human MT4 cells assessed as protection against virus-induced cytopathic effect measured after 5 days by MTT assay; settings: Human immunodeficiency virus 2, ISOLATE ROD, MT4, 120 h
[15] = target: Human immunodeficiency virus type 1 reverse transcriptase (Human immunodeficiency virus 1, UniProt Q72547); assay: Inhibition of HIV-1 reverse transcriptase assessed as reduction in biotin-dUTP incorporation into cDNA incubated for 1 hr with DIG-dUTP, biotin-dUTP and dTTP followed by transferring onto streptavidin-coated plate and measured after 1 hr by ELISA
Summary of the method: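 Recombinant WT HIV-1 RT was tested with a Roche colorimetric kit. Enzyme, reconstituted template, DIG-dUTP, biotin-dUTP and dTTP were incubated 1 h at 37 °C in incubation buffer with or without inhibitor. The mix was then held 1 h at 37 °C on a streptavidin-coated plate, then anti-DIG-POD 1 h at 37 °C, then ABTS at 25 °C, and read at OD405.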

Compound	EC50 [1]	CC50 at 24 h [2]	selectivity ratio [3]	CC50 at 120 h [4]	EC50 [5]	EC50 [6]	EC50 [7]	EC50 [8]	selectivity ratio [9]	EC50 [10]	EC50 [11]	EC50 [12]	EC50 [13]	EC50 [14]	IC50 [15]
Cc1cc(C#N)cc(C)c1Oc1nc(Nc2ccc(C#N)cc2)ncc1/C=C/C(=O)NCC1CCN(S(C)(=O)=O)C1 (centres undefined)	13.6 nM	> 175 nM	> 13	–	–	–	–	–	–	–	–	–	–	–	–
Cc1cn([C@H]2C[C@H](N=[N+]=[N-])[C@@H](CO)O2)c(=O)[nH]c1=O [ZIDOVUDINE]	7.5 nM	> 6300 nM	> 1000	> 7500 nM	8.7 nM	7 nM	12.6 nM	4.7 nM	> 410	14.5 nM	18.3 nM	20.1 nM	9.9 nM	–	–
CC(=O)N1CCN(C(=O)/C=C/c2cnc(Nc3ccc(C#N)cc3)nc2Oc2c(C)cc(C#N)cc2C)CC1	49.9 nM	> 192 nM	> 4	–	–	–	–	–	–	–	–	–	–	–	–
Cc1cc(C#N)cc(C)c1Oc1nc(Nc2ccc(C#N)cc2)ncc1/C=C/C(=O)NC1CCN(S(C)(=O)=O)CC1	14.2 nM	> 175 nM	> 12	–	–	–	–	–	–	–	–	–	–	–	–
Cc1cc(C#N)cc(C)c1Oc1nc(Nc2ccc(C#N)cc2)ncc1/C=C/C(=O)NCCCN1CCOCC1	3.53 nM	> 186 nM	> 53	23000 nM	124 nM	254 nM	22 nM	443 nM	2200	22.6 nM	10.5 nM	1210 nM	212 nM	> 23000 nM	–
CCOC(=O)/C=C/c1cnc(Nc2ccc(C#N)cc2)nc1Oc1c(C)cc(C#N)cc1C	18.7 nM	> 227 nM	> 12	–	–	–	–	–	–	–	–	–	–	–	–
Cc1cc(C#N)cc(C)c1Oc1nc(Nc2ccc(C#N)cc2)ncc1/C=C/C(=O)NC1CCN(S(=O)(=O)C(F)(F)F)CC1	> 160 nM	> 160 nM	> 1	–	–	–	–	–	–	–	–	–	–	–	–
Cc1cc(C#N)cc(C)c1Oc1nc(Nc2ccc(C#N)cc2)ncc1/C=C/C(=O)N1CCN(C(=O)C(F)(F)F)CC1	13.7 nM	> 174 nM	> 13	–	–	–	–	–	–	–	–	–	–	–	–
Cc1cc(C#N)cc(C)c1Oc1nc(Nc2ccc(C#N)cc2)ncc1/C=C/C(=O)NCC1CCN(S(C)(=O)=O)CC1	12.8 nM	> 171 nM	> 13	–	–	–	–	–	–	–	–	–	–	–	–
Cc1cc(C#N)cc(C)c1Oc1nc(Nc2ccc(C#N)cc2)ncc1/C=C/C(=O)N1CCN(S(=O)(=O)C(F)(F)F)CC1	> 164 nM	> 164 nM	> 1	–	–	–	–	–	–	–	–	–	–	–	–
Cc1cc(C#N)cc(C)c1Oc1nc(Nc2ccc(C#N)cc2)ncc1/C=C/C(=O)NCCN1CCOCC1	3.44 nM	> 190 nM	> 56	22400 nM	108 nM	263 nM	18.5 nM	462 nM	2630	21.8 nM	8.5 nM	1750 nM	123 nM	> 22400 nM	–
Cc1cc(C#N)cc(C)c1Oc1nc(Nc2ccc(C#N)cc2)ncc1SCC(=O)NCCCN1CCOCC1	3.77 nM	> 179 nM	> 48	24000 nM	19.1 nM	16.3 nM	2.2 nM	182 nM	6540	37.3 nM	3.7 nM	332 nM	38.7 nM	> 24000 nM	35 nM
Cc1cc(C#N)cc(C)c1Oc1nc(Nc2ccc(C#N)cc2)ncc1/C=C/C(=O)NCCN1CCN(S(C)(=O)=O)CC1	4.16 nM	> 166 nM	> 40	5900 nM	48.6 nM	78.6 nM	8.7 nM	251 nM	955	20.9 nM	6.1 nM	808 nM	101 nM	> 5860 nM	–
